From ChEMBL document CHEMBL5674867, “The SUV39H1 inhibitor chaetocin induces differentiation and shows synergistic cytotoxicity with other epigenetic drugs in acute myeloid leukemia cells” (Blood Cancer J, 2015)
pIC50: −log10 of the molar value. Active and inactive are the calls of the source. No cut-off for these calls is given here.

Legend:
[1] = tested on: KG-1a; assay: Cytotoxicity against human KG-1a cells assessed as decrease in cell viability measured after 24 hrs by MTT assay; format: functional, cell-based
Summary of the method: (§1)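 MTT viability read 24 h after exposure over a low concentration range (0–25 μM for one inhibitor, 0–100 for the other as printed). IC50 was derived for each line. Culture: HL-60 and U937 in RPMI + 10% FBS, KG-1a in IMDM + 15% FBS.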

[2] = tested on: HL-60; assay: Cytotoxicity against human HL-60 cells assessed as decrease in cell viability measured after 48 hrs by MTT assay; format: functional, cell-based; conditions: HL-60, 48 h
[3] = tested on: HL-60; assay: Cytotoxicity against human HL-60 cells assessed as decrease in cell viability measured after 24 hrs by MTT assay; format: functional, cell-based; conditions: HL-60, 24 h; summary of the method: as §1
[4] = tested on: KG-1a; assay: Induction of myeloid differentiation in human KG-1a cells at 20 uM assessed as increase in CD11b mRNA expression measured after 48 hrs by RT-PCR assay; format: functional, cell-based
Summary of the method: (§2)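 Cells exposed for 48 h (KG-1a in IMDM/15% FBS; HL-60 and U937 in RPMI/10% FBS). Total RNA extracted, 1 µg reverse transcribed, CD11b quantified by SYBR green real-time PCR normalised to actin. Cycling was 30 cycles of 95 °C, 60 °C and 72 °C, 45 s each. Mean ± s.e. of three independent experiments, compared with untreated control.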

[5] = tested on: U-937; assay: Cytotoxicity against human U-937 cells assessed as decrease in cell viability measured after 24 hrs by MTT assay; format: functional, cell-based; conditions: U-937, 24 h; summary of the method: as §1
[6] = tested on: HL-60; assay: Induction of myeloid differentiation in human HL-60 cells at 20 uM assessed as increase in CD11b mRNA expression measured after 48 hrs by RT-PCR assay; format: functional, cell-based; summary of the method: as §2
[7] = tested on: KG-1a; assay: Cytotoxicity against human KG-1a cells assessed as decrease in cell viability measured after 48 hrs by MTT assay; format: functional, cell-based
[8] = tested on: U-937; assay: Induction of myeloid differentiation in human U-937 cells at 20 uM assessed as increase in CD11b mRNA expression measured after 48 hrs by RT-PCR assay; format: functional, cell-based; summary of the method: as §2
[9] = tested on: U-937; assay: Cytotoxicity against human U-937 cells assessed as decrease in cell viability measured after 48 hrs by MTT assay; format: functional, cell-based; conditions: U-937, 48 h
[10] = tested on: KG-1a; assay: Induction of myeloid differentiation in human KG-1a cells at 20 nM assessed as appearance of nuclear segmentation measured after 12 hrs by Liu's staining method; format: functional, cell-based
Summary of the method: (§3)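 Cells exposed 12 h were spun onto slides by cytospin. They were stained with Liu's reagent A for 1 min, then reagent B for 2.5 min, and morphology was examined by light microscopy.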

[11] = biological target: T1, Histone-lysine N-methyltransferase SUV39H1 (Homo sapiens) (UniProt O43463); conditions: U-937, dose 20.0 nM, time 48.0 hrs
T1 sequence (whole entry): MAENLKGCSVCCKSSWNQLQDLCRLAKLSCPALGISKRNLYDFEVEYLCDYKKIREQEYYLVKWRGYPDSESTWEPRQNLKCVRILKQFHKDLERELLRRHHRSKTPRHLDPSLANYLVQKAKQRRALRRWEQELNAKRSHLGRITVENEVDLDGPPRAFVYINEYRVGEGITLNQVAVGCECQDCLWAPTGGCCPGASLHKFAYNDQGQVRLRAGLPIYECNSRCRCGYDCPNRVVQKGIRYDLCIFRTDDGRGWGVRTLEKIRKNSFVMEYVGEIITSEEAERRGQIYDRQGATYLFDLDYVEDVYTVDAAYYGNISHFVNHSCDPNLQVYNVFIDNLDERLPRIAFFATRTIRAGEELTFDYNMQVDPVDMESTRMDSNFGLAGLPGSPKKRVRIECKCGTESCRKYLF

[12] = tested on: U-937; assay: Induction of myeloid differentiation in human U-937 cells at 20 nM in combination with 0.5 uM SAHA measured after 12 hrs by Liu's staining method; format: functional, cell-based
Summary of the method: (§4)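 Cells received single epigenetic inhibitors or combinations and were collected by cytospin. After Liu's staining (reagent A 1 min, reagent B 2.5 min), differentiated cells were counted under a light microscope. Mean ± s.e. of three independent experiments.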

[13] = biological target: T1, Histone-lysine N-methyltransferase SUV39H1 (Homo sapiens); conditions: U-937, dose 20.0 nM, time 48.0 hrs; remark: listed apart in the source
[14] = tested on: U-937; assay: Induction of myeloid differentiation in human U-937 cells at 20 nM assessed as decrease in SUV39H1 mRNA expression measured after 48 hrs by RT-PCR assay; format: functional, cell-based
Summary of the method: (§5)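 Treatment was 48 h. Total RNA (1 µg) was reverse transcribed, then SYBR green real-time PCR was run with actin as internal control: 95 °C 5 min, then 30 cycles of 95 °C/45 s, 60 °C/45 s, 72 °C/45 s. Mean ± s.e. of three independent experiments, compared with untreated control.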

[15] = biological target: T1, Histone-lysine N-methyltransferase SUV39H1 (Homo sapiens); conditions: KG-1a, dose 20.0 nM, time 48.0 hrs
[16] = biological target: T1, Histone-lysine N-methyltransferase SUV39H1 (Homo sapiens); conditions: U-937, dose 20.0 nM, time 48.0 hrs; remark: listed apart in the source
[17] = tested on: KG-1a; assay: Induction of myeloid differentiation in human KG-1a cells at 20 nM assessed as decrease in SUV39H1 mRNA expression measured after 48 hrs by RT-PCR assay; format: functional, cell-based; summary of the method: as §5
[18] = tested on: KG-1a; assay: Induction of myeloid differentiation in human KG-1a cells at 20 nM assessed as increase in CD11b mRNA expression measured after 48 hrs by RT-PCR assay; format: functional, cell-based; summary of the method: as §5
[19] = tested on: HL-60; assay: Induction of myeloid differentiation in human HL-60 cells at 20 nM assessed as decrease in G9a mRNA expression measured after 48 hrs by RT-PCR assay; format: functional, cell-based; summary of the method: as §5
[20] = biological target: T1, Histone-lysine N-methyltransferase SUV39H1 (Homo sapiens); conditions: HL-60, dose 20.0 nM, time 48.0 hrs
[21] = tested on: HL-60; assay: Induction of myeloid differentiation in human HL-60 cells at 20 nM assessed as reduction of nucleus to cytoplasm ratio measured after 12 hrs by Liu's staining method; format: functional, cell-based; summary of the method: as §3
[22] = tested on: KG-1a; assay: Induction of myeloid differentiation in human KG-1a cells at 20 nM assessed as decrease in G9a mRNA expression measured after 48 hrs by RT-PCR assay; format: functional, cell-based; summary of the method: as §5
[23] = biological target: T1, Histone-lysine N-methyltransferase SUV39H1 (Homo sapiens); conditions: HL-60, dose 20.0 nM, time 48.0 hrs; remark: listed apart in the source
[24] = tested on: HL-60; assay: Induction of myeloid differentiation in human HL-60 cells at 20 nM assessed as appearance of nuclear segmentation measured after 12 hrs by Liu's staining method; format: functional, cell-based; summary of the method: as §3
[25] = biological target: T1, Histone-lysine N-methyltransferase SUV39H1 (Homo sapiens); conditions: U-937, dose 20.0 nM, time 48.0 hrs; remark: listed apart in the source
[26] = biological target: T1, Histone-lysine N-methyltransferase SUV39H1 (Homo sapiens); conditions: HL-60, dose 20.0 nM, time 48.0 hrs; remark: listed apart in the source
[27] = biological target: T1, Histone-lysine N-methyltransferase SUV39H1 (Homo sapiens); conditions: KG-1a, dose 20.0 nM, time 48.0 hrs; remark: listed apart in the source
[28] = tested on: HL-60; assay: Induction of myeloid differentiation in human HL-60 cells at 20 nM in combination with 0.5 uM SAHA measured after 12 hrs by Liu's staining method; format: functional, cell-based; summary of the method: as §4
[29] = tested on: HL-60; assay: Induction of myeloid differentiation in human HL-60 cells at 20 nM assessed as decrease in SUV39H1 mRNA expression measured after 48 hrs by RT-PCR assay; format: functional, cell-based; summary of the method: as §5
[30] = biological target: T1, Histone-lysine N-methyltransferase SUV39H1 (Homo sapiens); conditions: KG-1a, dose 20.0 nM, time 48.0 hrs; remark: listed apart in the source
[31] = tested on: KG-1a; assay: Induction of myeloid differentiation in human KG-1a cells at 20 nM assessed as reduction of nucleus to cytoplasm ratio measured after 12 hrs by Liu's staining method; format: functional, cell-based; summary of the method: as §3
[32] = tested on: U-937; assay: Induction of myeloid differentiation in human U-937 cells at 20 nM assessed as decrease in G9a mRNA expression measured after 48 hrs by RT-PCR assay; format: functional, cell-based; summary of the method: as §5
[33] = biological target: T1, Histone-lysine N-methyltransferase SUV39H1 (Homo sapiens); conditions: KG-1a, dose 20.0 nM, time 48.0 hrs; remark: listed apart in the source
[34] = tested on: HL-60; assay: Induction of myeloid differentiation in human HL-60 cells at 20 nM assessed as increase in CD11b mRNA expression measured after 48 hrs by RT-PCR assay; format: functional, cell-based; summary of the method: as §5
[35] = biological target: T1, Histone-lysine N-methyltransferase SUV39H1 (Homo sapiens); conditions: HL-60, dose 20.0 nM, time 48.0 hrs; remark: listed apart in the source
[36] = tested on: KG-1a; assay: Induction of myeloid differentiation in human KG-1a cells at 20 nM in combination with 0.5 uM SAHA measured after 12 hrs by Liu's staining method; format: functional, cell-based; summary of the method: as §4
[37] = tested on: U-937; assay: Induction of myeloid differentiation in human U-937 cells at 20 nM assessed as increase in CD11b mRNA expression measured after 48 hrs by RT-PCR assay; format: functional, cell-based; summary of the method: as §5

COc1cc2c(NC3CCN(C(C)C)CC3)nc(C3CCCCC3)nc2cc1OCCCN1CCCC1 was tested, and the pIC50 [1] was 4.58, the pIC50 [2] was 4.62 and the pIC50 [3] was 4.56. The Activity [4] was “inactive”, the pIC50 [5] was 4.67 and the Activity [6] was “inactive”. For the same compound, the pIC50 [7] was 4.65, the Activity [8] was “inactive” and the pIC50 [9] was 4.71.

With CN1C(=O)[C@@]23C[C@]4([C@]56C[C@@]78SS[C@@](CO)(C(=O)N7[C@H]5Nc5ccccc56)N(C)C8=O)c5ccccc5N[C@@H]4N2C(=O)[C@]1(CO)SS3 the Activity [10] was “Active”, the inhibition [11] was “inactive” and the Activity [12] was “inactive”. For the same compound, the inhibition [13] was “inactive”, the Activity [14] was “inactive” and the inhibition [15] was “Active”. For the same compound, the inhibition [16] was “inactive”, the Activity [17] was “Active” and the Activity [18] was “Active”. For the same compound, the Activity [19] was “Active”, the inhibition [20] was “Active” and the Activity [21] was “Active”. The Activity [22] was “Active”, the inhibition [23] was “Active” and the Activity [24] was “Active”. The inhibition [25] was “inactive”, the inhibition [26] was “Active” and the inhibition [27] was “Active”. The Activity [28] was “inactive”, the Activity [29] was “Active” and the inhibition [30] was “Active”. For the same compound, the Activity [31] was “Active”, the Activity [32] was “inactive” and the inhibition [33] was “Active”. For the same compound, the Activity [34] was “Active”, the inhibition [35] was “Active” and the Activity [36] was “inactive”. The Activity [37] was “Active”.
